Results: ChEMBL document CHEMBL5376013, “Design, synthesis and biological evaluation of novel morpholinopyrimidine-5-carbonitrile derivatives as dual PI3K/mTOR inhibitors” (RSC Med Chem, 2024)

Tests used:
Assay type in all cases: functional
Conditions in all cases: read-out: GI
MDA-MB-231 = test: Antitumor activity against human MDA-MB-231 cells assessed as growth inhibition at 10 uM relative to control
How it was run: (§1)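 After drug addition, plates were incubated 48 h at 37 °C under 5% CO2. Adherent cells were fixed with cold TCA (10% final, 60 min, 4 °C) and suspension cells with 16% final TCA. Staining used 0.4% SRB in 1% acetic acid, solubilized in 10 mM trizma, read at A515. Percent growth was calculated from time-zero, control and treated absorbances.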

CCRF-CEM = test: Antitumor activity against human CCRF-CEM cells assessed as growth inhibition at 10 uM relative to control; how it was run: as §1
EKVX = test: Antitumor activity against human EKVX cells assessed as growth inhibition at 10 uM relative to control; how it was run: as §1
A498 = test: Antitumor activity against human A498 cells assessed as growth inhibition at 10 uM relative to control; how it was run: as §1
NCI/ADR-RES = test: Antitumor activity against human NCI-ADR-RES cells assessed as growth inhibition at 10 uM relative to control; how it was run: as §1
ACHN = test: Antitumor activity against human ACHN cells assessed as growth inhibition at 10 uM relative to control; how it was run: as §1
A549 = test: Antitumor activity against human A549 cells assessed as growth inhibition at 10 uM relative to control; how it was run: as §1
MDA-MB-435 = test: Antitumor activity against human MDA-MB-435 cells assessed as growth inhibition at 10 uM relative to control; how it was run: as §1
BT-549 = test: Antitumor activity against human BT-549 cells assessed as growth inhibition at 10 uM relative to control; how it was run: as §1
SK-OV-3 = test: Antitumor activity against human SK-OV-3 cells assessed as growth inhibition at 10 uM relative to control
How it was run: (§2)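 Drug exposure 48 h at 37 °C, 5% CO2. Adherent cells fixed with cold TCA (10% final), suspension cells with TCA (16% final). Stained with 0.4% SRB in 1% acetic acid, dissolved in 10 mM Tris, A515. Growth relative to time-zero and untreated control.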

CAKI-1 = test: Antitumor activity against human CAKI-1 cells assessed as growth inhibition at 10 uM relative to control; how it was run: as §1
NCI-H522 = test: Antitumor activity against human NCI-H522 cells assessed as growth inhibition at 10 uM relative to control; how it was run: as §1
SF-268 = test: Antitumor activity against human SF-268 cells assessed as growth inhibition at 10 uM relative to control; how it was run: as §1
SK-MEL-28 = test: Antitumor activity against human SK-MEL-28 cells assessed as growth inhibition at 10 uM relative to control; how it was run: as §2
SN12C = test: Antitumor activity against human SN12C cells assessed as growth inhibition at 10 uM relative to control; how it was run: as §2
786-0 = test: Antitumor activity against human 786-0 cells assessed as growth inhibition at 10 uM relative to control; how it was run: as §1
HCT-15 = test: Antitumor activity against human HCT-15 cells assessed as growth inhibition at 10 uM relative to control; how it was run: as §1
IGROV-1 = test: Antitumor activity against human IGROV-1 cells assessed as growth inhibition at 10 uM relative to control; how it was run: as §1
OVCAR-8 = test: Antitumor activity against human OVCAR-8 cells assessed as growth inhibition at 10 uM relative to control; how it was run: as §1
SK-MEL-2 = test: Antitumor activity against human SK-MEL-2 cells assessed as growth inhibition at 10 uM relative to control; how it was run: as §1
Hs-578T = test: Antitumor activity against human Hs-578T cells assessed as growth inhibition at 10 uM relative to control; how it was run: as §1
RXF 393 = test: Antitumor activity against human RXF 393 cells assessed as growth inhibition at 10 uM relative to control; how it was run: as §1
COLO 205 = test: Antitumor activity against human COLO 205 cells assessed as growth inhibition at 10 uM relative to control; how it was run: as §1
MOLT-4 = test: Antitumor activity against human MOLT-4 cells assessed as growth inhibition at 10 uM relative to control; how it was run: as §1
K562 = test: Antitumor activity against human K562 cells assessed as growth inhibition at 10 uM relative to control; how it was run: as §1
SNB-19 = test: Antitumor activity against human SNB-19 cells assessed as growth inhibition at 10 uM relative to control; how it was run: as §2
SF-539 = test: Antitumor activity against human SF-539 cells assessed as growth inhibition at 10 uM relative to control; how it was run: as §1
HL-60 = test: Antitumor activity against human HL-60 cells assessed as growth inhibition at 10 uM relative to control; how it was run: as §1
NCI-H460 = test: Antitumor activity against human NCI-H460 cells assessed as growth inhibition at 10 uM relative to control; how it was run: as §1
LOX IMVI = test: Antitumor activity against human LOX IMVI cells assessed as growth inhibition at 10 uM relative to control; how it was run: as §1
NCI-H23 = test: Antitumor activity against human NCI-H23 cells assessed as growth inhibition at 10 uM relative to control; how it was run: as §1
HCC 2998 = test: Antitumor activity against human HCC 2998 cells assessed as growth inhibition at 10 uM relative to control; how it was run: as §1
UACC-62 = test: Antitumor activity against human UACC-62 cells assessed as growth inhibition at 10 uM relative to control; how it was run: as §2
PC-3 = test: Antitumor activity against human PC-3 cells assessed as growth inhibition at 10 uM relative to control; how it was run: as §1
OVCAR-5 = test: Antitumor activity against human OVCAR-5 cells assessed as growth inhibition at 10 uM relative to control; how it was run: as §1
NCI-H322M = test: Antitumor activity against human NCI-H322M cells assessed as growth inhibition at 10 uM relative to control; how it was run: as §1
UO-31 = test: Antitumor activity against human UO-31 cells assessed as growth inhibition at 10 uM relative to control; how it was run: as §2
NCI-H226 = test: Antitumor activity against human NCI-H226 cells assessed as growth inhibition at 10 uM relative to control; how it was run: as §1
TK-10 = test: Antitumor activity against human TK-10 cells assessed as growth inhibition at 10 uM relative to control; how it was run: as §2
MCF7 = test: Antitumor activity against human MCF7 cells assessed as growth inhibition at 10 uM relative to control; how it was run: as §1
U-251 = test: Antitumor activity against human U-251 cells assessed as growth inhibition at 10 uM relative to control; how it was run: as §2
SR = test: Antitumor activity against human SR cells assessed as growth inhibition at 10 uM relative to control; how it was run: as §2
SK-MEL-5 = test: Antitumor activity against human SK-MEL-5 cells assessed as growth inhibition at 10 uM relative to control; how it was run: as §2
HT-29 = test: Antitumor activity against human HT-29 cells assessed as growth inhibition at 10 uM relative to control; how it was run: as §1
DU-145 = test: Antitumor activity against human DU-145 cells assessed as growth inhibition at 10 uM relative to control; how it was run: as §1
T47D = test: Antitumor activity against human T47D cells assessed as growth inhibition at 10 uM relative to control; how it was run: as §2

CSc1nc(Cl)c(C#N)c(-c2ccc(Cl)cc2)n1
inhibition of growth at 10 µM (MDA-MB-231): < 1%
inhibition of growth at 10 µM (CCRF-CEM): 26.1%
inhibition of growth at 10 µM (EKVX): < 1%
inhibition of growth at 10 µM (A498): < 1%
inhibition of growth at 10 µM (NCI/ADR-RES): < 1%
inhibition of growth at 10 µM (ACHN): < 1%
inhibition of growth at 10 µM (A549): < 1%
inhibition of growth at 10 µM (MDA-MB-435): < 1%
inhibition of growth at 10 µM (BT-549): 11.2%
inhibition of growth at 10 µM (SK-OV-3): < 1%
inhibition of growth at 10 µM (CAKI-1): < 1%
inhibition of growth at 10 µM (NCI-H522): < 1%
inhibition of growth at 10 µM (SF-268): < 1%
inhibition of growth at 10 µM (SK-MEL-28): < 1%
inhibition of growth at 10 µM (SN12C): < 1%
inhibition of growth at 10 µM (786-0): < 1%
inhibition of growth at 10 µM (HCT-15): < 1%
inhibition of growth at 10 µM (IGROV-1): < 1%
inhibition of growth at 10 µM (OVCAR-8): < 1%
inhibition of growth at 10 µM (SK-MEL-2): < 1%
inhibition of growth at 10 µM (Hs-578T): < 1%
inhibition of growth at 10 µM (RXF 393): < 1%
inhibition of growth at 10 µM (COLO 205): < 1%
inhibition of growth at 10 µM (MOLT-4): 27.6%
inhibition of growth at 10 µM (K562): 44.5%
inhibition of growth at 10 µM (SNB-19): < 1%
inhibition of growth at 10 µM (SF-539): < 1%
inhibition of growth at 10 µM (HL-60): < 1%
inhibition of growth at 10 µM (NCI-H460): < 1%
inhibition of growth at 10 µM (LOX IMVI): < 1%
inhibition of growth at 10 µM (NCI-H23): < 1%
inhibition of growth at 10 µM (HCC 2998): < 1%
inhibition of growth at 10 µM (UACC-62): 25.6%
inhibition of growth at 10 µM (PC-3): < 1%
inhibition of growth at 10 µM (OVCAR-5): < 1%
inhibition of growth at 10 µM (NCI-H322M): < 1%
inhibition of growth at 10 µM (UO-31): < 1%
inhibition of growth at 10 µM (NCI-H226): < 1%
inhibition of growth at 10 µM (TK-10): < 1%
inhibition of growth at 10 µM (MCF7): 1%
inhibition of growth at 10 µM (U-251): < 1%
inhibition of growth at 10 µM (SR): 58.5%
inhibition of growth at 10 µM (SK-MEL-5): < 1%
inhibition of growth at 10 µM (HT-29): < 1%
inhibition of growth at 10 µM (DU-145): < 1%
inhibition of growth at 10 µM (T47D): < 1%

N#Cc1c(-c2ccc(Cl)cc2)[nH]c(=S)[nH]c1=O
inhibition of growth at 10 µM (MDA-MB-231): < 1%
inhibition of growth at 10 µM (CCRF-CEM): < 1%
inhibition of growth at 10 µM (EKVX): < 1%
inhibition of growth at 10 µM (A498): < 1%
inhibition of growth at 10 µM (NCI/ADR-RES): < 1%
inhibition of growth at 10 µM (ACHN): < 1%
inhibition of growth at 10 µM (A549): < 1%
inhibition of growth at 10 µM (MDA-MB-435): < 1%
inhibition of growth at 10 µM (BT-549): < 1%
inhibition of growth at 10 µM (SK-OV-3): < 1%
inhibition of growth at 10 µM (CAKI-1): < 1%
inhibition of growth at 10 µM (NCI-H522): < 1%
inhibition of growth at 10 µM (SF-268): < 1%
inhibition of growth at 10 µM (SK-MEL-28): < 1%
inhibition of growth at 10 µM (SN12C): < 1%
inhibition of growth at 10 µM (786-0): < 1%
inhibition of growth at 10 µM (HCT-15): < 1%
inhibition of growth at 10 µM (IGROV-1): < 1%
inhibition of growth at 10 µM (OVCAR-8): < 1%
inhibition of growth at 10 µM (SK-MEL-2): < 1%
inhibition of growth at 10 µM (Hs-578T): < 1%
inhibition of growth at 10 µM (RXF 393): < 1%
inhibition of growth at 10 µM (COLO 205): < 1%
inhibition of growth at 10 µM (MOLT-4): < 1%
inhibition of growth at 10 µM (K562): < 1%
inhibition of growth at 10 µM (SNB-19): < 1%
inhibition of growth at 10 µM (SF-539): < 1%
inhibition of growth at 10 µM (HL-60): < 1%
inhibition of growth at 10 µM (NCI-H460): < 1%
inhibition of growth at 10 µM (LOX IMVI): < 1%
inhibition of growth at 10 µM (NCI-H23): < 1%
inhibition of growth at 10 µM (HCC 2998): < 1%
inhibition of growth at 10 µM (UACC-62): < 1%
inhibition of growth at 10 µM (PC-3): < 1%
inhibition of growth at 10 µM (OVCAR-5): 33.4%
inhibition of growth at 10 µM (NCI-H322M): < 1%
inhibition of growth at 10 µM (UO-31): 10.2%
inhibition of growth at 10 µM (NCI-H226): < 1%
inhibition of growth at 10 µM (TK-10): < 1%
inhibition of growth at 10 µM (MCF7): < 1%
inhibition of growth at 10 µM (U-251): < 1%
inhibition of growth at 10 µM (SR): < 1%
inhibition of growth at 10 µM (SK-MEL-5): < 1%
inhibition of growth at 10 µM (HT-29): < 1%
inhibition of growth at 10 µM (DU-145): < 1%
inhibition of growth at 10 µM (T47D): < 1%
